# Measured values: ChEMBL document CHEMBL2086328, “¹⁸F-labeled 2-phenylquinoxaline derivatives as potential positron emission tomography probes for in vivo imaging of β-amyloid plaques” (Eur J Med Chem, 2012)
# The source made the active and inactive calls. The rule behind the calls is not given here.
# What was measured:
# [1] = biological target: Amyloid-beta precursor protein (Homo sapiens) (UniProt P05067); assay: Binding affinity to beta-amyloid in normal human brain at 1.85 MBq/[…] after 1 hr by thioflavin-S based autoradiography; conditions: 1.85 M, tested as the 18F-labelled form
# Sequence of Amyloid-beta precursor protein (Homo sapiens) (P05067 whole entry): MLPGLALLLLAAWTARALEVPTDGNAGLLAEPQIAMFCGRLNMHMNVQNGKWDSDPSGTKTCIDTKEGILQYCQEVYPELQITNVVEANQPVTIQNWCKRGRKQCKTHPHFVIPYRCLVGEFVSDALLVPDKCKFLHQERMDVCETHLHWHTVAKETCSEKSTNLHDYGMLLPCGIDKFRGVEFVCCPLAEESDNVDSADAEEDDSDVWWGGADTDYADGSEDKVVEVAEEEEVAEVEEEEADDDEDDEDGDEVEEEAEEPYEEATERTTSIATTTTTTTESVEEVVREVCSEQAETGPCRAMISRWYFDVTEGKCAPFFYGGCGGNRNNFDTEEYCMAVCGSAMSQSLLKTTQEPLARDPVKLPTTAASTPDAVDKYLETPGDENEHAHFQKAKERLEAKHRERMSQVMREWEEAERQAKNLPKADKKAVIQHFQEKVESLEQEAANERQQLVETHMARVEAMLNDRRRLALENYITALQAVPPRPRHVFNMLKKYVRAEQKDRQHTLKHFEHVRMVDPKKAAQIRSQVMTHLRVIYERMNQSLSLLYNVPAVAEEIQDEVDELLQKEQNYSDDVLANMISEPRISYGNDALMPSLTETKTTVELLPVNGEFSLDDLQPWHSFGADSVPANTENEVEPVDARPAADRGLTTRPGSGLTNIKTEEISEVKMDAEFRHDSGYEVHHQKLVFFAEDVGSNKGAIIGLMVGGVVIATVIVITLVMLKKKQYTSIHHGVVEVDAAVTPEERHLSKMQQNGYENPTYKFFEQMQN
# Procedure, shortened: (§1)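 Paraffin human temporal-lobe sections (5 µm; AD case or control) deparaffinized through xylene and graded ethanol, then PBS (0.2 M, pH 7.4) for 30 min. Incubated with 18F tracer (1.85 MBq/200 µL), 1 h, room temperature; washed in 40% EtOH, rinsed in water; phosphor plate exposure 2 h.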
# Mus musculus = organism: Mus musculus; assay: Binding affinity to beta-amyloid in APPswe/PSEN1 transgenic C57BL6 mouse model brain at 1.85 MBq/[…] after 1 hr by thioflavin-S based autoradiography; conditions: 1.85 M, tested as the 18F-labelled form
# Procedure, shortened: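 Transgenic mouse brain sections deparaffinized, then incubated with 18F tracer (1.85 MBq/200 µL) for 1 h at room temperature. Washed in 40% EtOH, phosphor-imaged after 2 h exposure. Same sections then stained with 0.125% thioflavin-S in 10% EtOH for 3 min and imaged by fluorescence (excitation 405 nm, long-pass 505 nm).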
# [2] = Displacement of [125I]IMPY from amyloid beta (1 to 42) after 2 hrs by gamma counting
# Procedure, shortened: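 Competition binding against [125I]IMPY (radiochemical purity >95%) on Aβ1-42 aggregates with 1% BSA solution; inhibitor 10^-4–10^-9.5 M; 37 °C, 2 h. Free and bound separated by vacuum filtration on GF/B filters, three PBS washes (0.02 M, pH 7.4, room temperature); filters gamma-counted. Three repeats; IC50 fitted, Ki from Cheng–Prusoff.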
# [3] = biological target: Amyloid-beta precursor protein (Homo sapiens) (UniProt P05067); assay: Binding affinity to beta-amyloid in Alzheimer's disease patient brain at 1.85 MBq/[…] after 1 hr by thioflavin-S based autoradiography; conditions: 1.85 M, tested as the 18F-labelled form; procedure, shortened: as §1
# Blood [4] = assay: Biodistribution in ICR mouse blood at 370 kBq, iv after 30 mins by gamma counting; assay type: ADME, organism-based; conditions: in vivo, 0.5 h
# Procedure, shortened: (§2)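 Male ICR mice (five weeks, 20–22 g), tail-vein injection of 18F tracer in 0.1 mL saline with 10% EtOH. Killed by decapitation at set times, n = 5 per time point. Organs removed, weighed and gamma-counted; %ID/g wet tissue from comparison with diluted aliquots of injected dose; mean ± SD.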
# Lung [5] = assay: Biodistribution in ICR mouse lung at 370 kBq, iv after 60 mins by gamma counting; assay type: ADME, organism-based; conditions: in vivo, 1 h; procedure, shortened: as §2
# Lung [6] = assay: Biodistribution in ICR mouse lung at 370 kBq, iv after 10 mins by gamma counting; assay type: ADME, organism-based; conditions: in vivo; procedure, shortened: as §2
# Bone [7] = assay: Biodistribution in ICR mouse bone at 370 kBq, iv after 60 mins by gamma counting; assay type: ADME, organism-based, Bone element; conditions: in vivo, 1 h; procedure, shortened: as §2
# Spleen [8] = assay: Biodistribution in ICR mouse spleen at 370 kBq, iv after 2 mins by gamma counting; assay type: ADME, organism-based; conditions: in vivo; procedure, shortened: as §2
# Heart [9] = assay: Biodistribution in ICR mouse heart at 370 kBq, iv after 60 mins by gamma counting; assay type: ADME, organism-based; conditions: in vivo, 1 h; procedure, shortened: as §2
# Blood [10] = assay: Biodistribution in ICR mouse blood at 370 kBq, iv after 2 mins by gamma counting; assay type: ADME, organism-based; conditions: in vivo; procedure, shortened: as §2
# Brain [11] = assay: Biodistribution in ICR mouse brain at 370 kBq, iv after 10 mins by gamma counting; assay type: ADME, organism-based; conditions: in vivo; procedure, shortened: as §2
# Lung [12] = assay: Biodistribution in ICR mouse lung at 370 kBq, iv after 2 mins by gamma counting; assay type: ADME, organism-based; conditions: in vivo; procedure, shortened: as §2
# Brain [13] = assay: Biodistribution in ICR mouse brain at 370 kBq, iv after 30 mins by gamma counting; assay type: ADME, organism-based; conditions: in vivo, 0.5 h; procedure, shortened: as §2
# Heart [14] = assay: Biodistribution in ICR mouse heart at 370 kBq, iv after 10 mins by gamma counting; assay type: ADME, organism-based; conditions: in vivo; procedure, shortened: as §2
# Spleen [15] = assay: Biodistribution in ICR mouse spleen at 370 kBq, iv after 10 mins by gamma counting; assay type: ADME, organism-based; conditions: in vivo; procedure, shortened: as §2
# Intestine [16] = assay: Biodistribution in ICR mouse intestine at 370 kBq, iv after 10 mins by gamma counting; assay type: ADME, organism-based; conditions: in vivo; procedure, shortened: as §2
# Spleen [17] = assay: Biodistribution in ICR mouse spleen at 370 kBq, iv after 60 mins by gamma counting; assay type: ADME, organism-based; conditions: in vivo, 1 h; procedure, shortened: as §2
# Brain [18] = assay: Ratio of drug level in ICR mouse brain after 2 mins to ICR mouse brain after 60 mins at 370 kBq, iv; assay type: ADME, organism-based; conditions: in vivo
# Procedure, shortened: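 Same intravenous study in ICR mice (370 kBq 18F tracer in saline/10% EtOH, n = 5 per time point). Ratio is brain %ID/g at 2 min divided by brain %ID/g at 60 min post-injection.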
# Kidney [19] = assay: Biodistribution in ICR mouse kidney at 370 kBq, iv after 2 mins by gamma counting; assay type: ADME, organism-based; conditions: in vivo; procedure, shortened: as §2
# Kidney [20] = assay: Biodistribution in ICR mouse kidney at 370 kBq, iv after 60 mins by gamma counting; assay type: ADME, organism-based; conditions: in vivo, 1 h; procedure, shortened: as §2
# Kidney [21] = assay: Biodistribution in ICR mouse kidney at 370 kBq, iv after 30 mins by gamma counting; assay type: ADME, organism-based; conditions: in vivo, 0.5 h; procedure, shortened: as §2
# Stomach [22] = assay: Biodistribution in ICR mouse stomach at 370 kBq, iv after 60 mins by gamma counting; assay type: ADME, organism-based; conditions: in vivo, 1 h; procedure, shortened: as §2
# Blood [23] = assay: Biodistribution in ICR mouse blood at 370 kBq, iv after 10 mins by gamma counting; assay type: ADME, organism-based; conditions: in vivo; procedure, shortened: as §2
# Intestine [24] = assay: Biodistribution in ICR mouse intestine at 370 kBq, iv after 60 mins by gamma counting; assay type: ADME, organism-based; conditions: in vivo, 1 h; procedure, shortened: as §2
# Heart [25] = assay: Biodistribution in ICR mouse heart at 370 kBq, iv after 2 mins by gamma counting; assay type: ADME, organism-based; conditions: in vivo; procedure, shortened: as §2
# Stomach [26] = assay: Biodistribution in ICR mouse stomach at 370 kBq, iv after 2 mins by gamma counting; assay type: ADME, organism-based; conditions: in vivo; procedure, shortened: as §2
# Intestine [27] = assay: Biodistribution in ICR mouse intestine at 370 kBq, iv after 2 mins by gamma counting; assay type: ADME, organism-based; conditions: in vivo; procedure, shortened: as §2
# Brain [28] = assay: Biodistribution in ICR mouse brain at 370 kBq, iv after 60 mins by gamma counting; assay type: ADME, organism-based; conditions: in vivo, 1 h; procedure, shortened: as §2
# Liver [29] = assay: Biodistribution in ICR mouse liver at 370 kBq, iv after 60 mins by gamma counting; assay type: ADME, organism-based; conditions: in vivo, 1 h; procedure, shortened: as §2
# Bone [30] = assay: Biodistribution in ICR mouse bone at 370 kBq, iv after 10 mins by gamma counting; assay type: ADME, organism-based, Bone element; conditions: in vivo; procedure, shortened: as §2
# Liver [31] = assay: Biodistribution in ICR mouse liver at 370 kBq, iv after 2 mins by gamma counting; assay type: ADME, organism-based; conditions: in vivo; procedure, shortened: as §2
# Bone [32] = assay: Biodistribution in ICR mouse bone at 370 kBq, iv after 2 mins by gamma counting; assay type: ADME, organism-based, Bone element; conditions: in vivo; procedure, shortened: as §2
# Lung [33] = assay: Biodistribution in ICR mouse lung at 370 kBq, iv after 30 mins by gamma counting; assay type: ADME, organism-based; conditions: in vivo, 0.5 h; procedure, shortened: as §2
# Intestine [34] = assay: Biodistribution in ICR mouse intestine at 370 kBq, iv after 30 mins by gamma counting; assay type: ADME, organism-based; conditions: in vivo, 0.5 h; procedure, shortened: as §2
# Spleen [35] = assay: Biodistribution in ICR mouse spleen at 370 kBq, iv after 30 mins by gamma counting; assay type: ADME, organism-based; conditions: in vivo, 0.5 h; procedure, shortened: as §2
# Liver [36] = assay: Biodistribution in ICR mouse liver at 370 kBq, iv after 10 mins by gamma counting; assay type: ADME, organism-based; conditions: in vivo; procedure, shortened: as §2
# Blood [37] = assay: Biodistribution in ICR mouse blood at 370 kBq, iv after 60 mins by gamma counting; assay type: ADME, organism-based; conditions: in vivo, 1 h; procedure, shortened: as §2
# [38] = Lipophilicity, log D of the compound; assay type: physicochemical; conditions: octanol/water
# Procedure, shortened: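 18F tracer (740 kBq) in 3 g n-octanol plus 3 g PBS (0.05 M, pH 7.4). Vortexed 3 min at room temperature, centrifuged 5 min at 3000 rpm; weighed samples from octanol and buffer layers counted.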
# Stomach [39] = assay: Biodistribution in ICR mouse stomach at 370 kBq, iv after 30 mins by gamma counting; assay type: ADME, organism-based; conditions: in vivo, 0.5 h; procedure, shortened: as §2
# Stomach [40] = assay: Biodistribution in ICR mouse stomach at 370 kBq, iv after 10 mins by gamma counting; assay type: ADME, organism-based; conditions: in vivo; procedure, shortened: as §2
# Kidney [41] = assay: Biodistribution in ICR mouse kidney at 370 kBq, iv after 10 mins by gamma counting; assay type: ADME, organism-based; conditions: in vivo; procedure, shortened: as §2
# Bone [42] = assay: Biodistribution in ICR mouse bone at 370 kBq, iv after 30 mins by gamma counting; assay type: ADME, organism-based, Bone element; conditions: in vivo, 0.5 h; procedure, shortened: as §2
# Brain [43] = assay: Biodistribution in ICR mouse brain at 370 kBq, iv after 2 mins by gamma counting; assay type: ADME, organism-based; conditions: in vivo; procedure, shortened: as §2
# Liver [44] = assay: Biodistribution in ICR mouse liver at 370 kBq, iv after 30 mins by gamma counting; assay type: ADME, organism-based; conditions: in vivo, 0.5 h; procedure, shortened: as §2
# Heart [45] = assay: Biodistribution in ICR mouse heart at 370 kBq, iv after 30 mins by gamma counting; assay type: ADME, organism-based; conditions: in vivo, 0.5 h; procedure, shortened: as §2
smiles,measurement,setting,value
CNc1ccc2nc(-c3ccc(OCCF)cc3)cnc2c1,Activity,[1],inactive
same,Activity,Mus musculus,Active
same,Ki,[2],10 nM
same,Activity,[3],Active
CNc1ccc2nc(-c3ccc(OCC[18F])cc3)cnc2c1,Drug uptake,Blood [4],5.09 % ID/g
same,Drug uptake,Lung [5],3.77 % ID/g
same,Drug uptake,Lung [6],4.36 % ID/g
same,Drug uptake,Bone [7],6.2 % ID/g
same,Drug uptake,Spleen [8],4.71 % ID/g
same,Drug uptake,Heart [9],4.24 % ID/g
same,Drug uptake,Blood [10],4.93 % ID/g
same,Drug uptake,Brain [11],5.07 % ID/g
same,Drug uptake,Lung [12],6.38 % ID/g
same,Drug uptake,Brain [13],3.45 % ID/g
same,Drug uptake,Heart [14],4.27 % ID/g
same,Drug uptake,Spleen [15],3.87 % ID/g
same,Drug uptake,Intestine [16],12.87 %ID
same,Drug uptake,Spleen [17],3.04 % ID/g
same,Ratio,Brain [18],2.58
same,Drug uptake,Kidney [19],9.37 % ID/g
same,Drug uptake,Kidney [20],3.79 % ID/g
same,Drug uptake,Kidney [21],4.25 % ID/g
same,Drug uptake,Stomach [22],2.5 %ID
same,Drug uptake,Blood [23],4.68 % ID/g
same,Drug uptake,Intestine [24],18.75 %ID
same,Drug uptake,Heart [25],6.08 % ID/g
same,Drug uptake,Stomach [26],1.81 %ID
same,Drug uptake,Intestine [27],9.63 %ID
same,Drug uptake,Brain [28],3.17 % ID/g
same,Drug uptake,Liver [29],5 % ID/g
same,Drug uptake,Bone [30],2.84 % ID/g
same,Drug uptake,Liver [31],9.5 % ID/g
same,Drug uptake,Bone [32],2.46 % ID/g
same,Drug uptake,Lung [33],3.78 % ID/g
same,Drug uptake,Intestine [34],17.15 %ID
same,Drug uptake,Spleen [35],3.35 % ID/g
same,Drug uptake,Liver [36],7.8 % ID/g
same,Drug uptake,Blood [37],5.24 % ID/g
same,logD,[38],3.14
same,Drug uptake,Stomach [39],1.84 %ID
same,Drug uptake,Stomach [40],2.55 %ID
same,Drug uptake,Kidney [41],5.96 % ID/g
same,Drug uptake,Bone [42],5.73 % ID/g
same,Drug uptake,Brain [43],8.17 % ID/g
same,Drug uptake,Liver [44],5.37 % ID/g
same,Drug uptake,Heart [45],4.28 % ID/g
